Data set [1] has as its target T1, 5-hydroxytryptamine receptor 6 (Homo sapiens, UniProt P50406). The data set is described as follows: Antagonist activity at human 5-HT6 receptor expressed in human HeLa cells assessed as inhibition of 5-HT-induced cAMP accumulation pretreated for 10 mins before 5-HT addition measured after 30 mins. In kind it is functional, cell-based. In general terms: cAMP levels reflect the balance of adenylyl cyclase and phosphodiesterase activity.

Data set [2] addresses T1, 5-hydroxytryptamine receptor 6. The data set is described as follows: Antagonist activity at human 5-HT6 receptor expressed in human HeLa cells assessed as inhibition of 5-HT-induced cAMP accumulation at 10 uM pretreated for 10 mins before 5-HT addition measured after 30 mins. In kind it is functional, cell-based. The gist of the method: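 HeLa cells stably expressing human 5-HT6 receptor, grown at 37 °C in 5% CO2/95% air, suspended in PBS with 2 mM IBMX. Compound pretreatment 10 min, then 100 nM 5-HT stimulation for 30 min. cAMP measured by HTRF (d2-labeled cAMP plus cryptate anti-cAMP antibody, 1 h at room temperature), excitation 314 nm, emission 668 and 620 nm. Single-point inhibition read at […].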

In a further data set the target is CYP2C19 (Homo sapiens, UniProt P33261). The data set is described as follows: Inhibition of human CYP2C19 assessed as residual activity using miconazole as […] at 10 uM relative to control. The data set is classed as ADME. As to conditions: probe miconazole, read-out: Activity.
The next data set has as its target CYP3A4 (Homo sapiens, UniProt P08684). The data set is described as follows: Inhibition of human CYP3A4 assessed as residual activity using ketoconazole as […] at 10 uM relative to control. The data set is classed as ADME. As to conditions: probe ketoconazole, read-out: Activity.
For the next data set, the target named is CYP2C9 (Homo sapiens, UniProt P11712). The data set is described as follows: Inhibition of human CYP2C9 assessed as residual activity using sulfaphenazol as […] at 10 uM relative to control. The data set is classed as ADME. As to conditions: read-out: Activity.
The target of the next data set is CYP2D6 (Homo sapiens, UniProt P10635). The data set is described as follows: Inhibition of human CYP2D6 assessed as residual activity using quinidine as […] at 10 uM relative to control. The data set is classed as ADME. As to conditions: probe quinidine, read-out: Activity.
Data set [3] in a line: Metabolic stability in human liver microsomes assessed as compound remaining after 30 mins. As to conditions: read-out: Stability. The data set is classed as ADME, Microsome. In a few lines:
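Compounds incubated with human hepatic microsomes; percent of parent concentration remaining at 30 min.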
(In general: Liver microsomes are vesicles of endoplasmic reticulum, rich in cytochrome P450 enzymes.)

A further data set deals with T2, CYP1A2 (Homo sapiens, UniProt P05177).
T2 sequence (P05177 whole entry): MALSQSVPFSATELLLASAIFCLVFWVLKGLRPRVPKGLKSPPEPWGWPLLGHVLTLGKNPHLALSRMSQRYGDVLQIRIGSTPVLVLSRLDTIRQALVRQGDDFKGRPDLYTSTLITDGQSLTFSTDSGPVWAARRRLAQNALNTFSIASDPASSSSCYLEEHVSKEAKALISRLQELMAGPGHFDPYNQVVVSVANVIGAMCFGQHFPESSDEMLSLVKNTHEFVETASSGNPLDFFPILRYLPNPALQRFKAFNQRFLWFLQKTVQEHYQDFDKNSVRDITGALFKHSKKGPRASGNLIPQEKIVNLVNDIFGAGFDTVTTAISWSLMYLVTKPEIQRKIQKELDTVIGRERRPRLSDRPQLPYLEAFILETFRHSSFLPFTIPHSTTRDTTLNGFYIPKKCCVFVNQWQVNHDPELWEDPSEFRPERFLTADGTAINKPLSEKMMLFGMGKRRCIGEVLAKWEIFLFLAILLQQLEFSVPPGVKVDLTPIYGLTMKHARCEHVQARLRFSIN
The data set is described as follows: Inhibition of human CYP1A2 assessed as residual activity using alpha-naphthoflavon as […] at 10 uM relative to control. The data set is classed as ADME. As to conditions: read-out: Activity.

In data set [4] the test system is Rattus norvegicus. The data set is described as follows: Antiallodynic activity in rat spinal nerve ligation neuropathic pain mechanical allodynia model at 100 mg/kg, po after 5 hrs. The data set is classed as functional, organism-based. Also noted: dose 100 mg/kg. In a few lines:
(§1)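 Cold and mechanical allodynia assessed at hours after a single oral 100 mg/kg dose, n = 4 per group; gabapentin 100 mg/kg po as reference.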

For data set [5], the system named is Rattus norvegicus. The data set is described as follows: Antiallodynic activity in rat spinal nerve ligation neuropathic pain mechanical allodynia model at 100 mg/kg, po after 1 to 3 hrs. The data set is classed as functional, organism-based. Also noted: dose 100 mg/kg. In a few lines: as §1
For data set [6], the species on record is Rattus norvegicus. The data set is described as follows: Ratio of gabapentin antiallodynic activity to compound antiallodynic activity in rat spinal nerve ligation neuropathic pain cold allodynia model. In kind it is functional.
For data set [7], the system named is Rattus norvegicus. The data set is described as follows: Antiallodynic activity in rat spinal nerve ligation neuropathic pain cold allodynia model at 100 mg/kg, po after 1 to 5 hrs. The data set is classed as functional, organism-based. Also noted: dose 100 mg/kg. In a few lines:
as §1

The source made the active and inactive calls. No cut-off for these calls is given here.

In general, IC50 refers to the concentration that inhibits the measured activity by half. Usually inhibition stands for the percentage by which the read-out fell short of the control.

Chain of CYP3A4 (P08684 whole entry): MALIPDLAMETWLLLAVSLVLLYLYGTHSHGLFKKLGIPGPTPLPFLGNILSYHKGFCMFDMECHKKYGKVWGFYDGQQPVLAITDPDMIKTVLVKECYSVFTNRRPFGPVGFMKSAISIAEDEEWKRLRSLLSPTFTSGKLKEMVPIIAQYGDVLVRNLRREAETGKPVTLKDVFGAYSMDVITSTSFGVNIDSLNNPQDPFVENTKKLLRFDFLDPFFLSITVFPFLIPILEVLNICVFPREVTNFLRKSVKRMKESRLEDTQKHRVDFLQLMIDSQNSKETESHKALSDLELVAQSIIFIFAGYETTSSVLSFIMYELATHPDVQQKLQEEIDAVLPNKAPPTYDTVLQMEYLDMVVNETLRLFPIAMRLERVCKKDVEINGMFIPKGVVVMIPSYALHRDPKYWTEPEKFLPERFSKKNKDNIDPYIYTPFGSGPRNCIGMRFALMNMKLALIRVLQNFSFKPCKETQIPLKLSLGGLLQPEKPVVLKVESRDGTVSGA
Chain of CYP2C9 (P11712 whole entry): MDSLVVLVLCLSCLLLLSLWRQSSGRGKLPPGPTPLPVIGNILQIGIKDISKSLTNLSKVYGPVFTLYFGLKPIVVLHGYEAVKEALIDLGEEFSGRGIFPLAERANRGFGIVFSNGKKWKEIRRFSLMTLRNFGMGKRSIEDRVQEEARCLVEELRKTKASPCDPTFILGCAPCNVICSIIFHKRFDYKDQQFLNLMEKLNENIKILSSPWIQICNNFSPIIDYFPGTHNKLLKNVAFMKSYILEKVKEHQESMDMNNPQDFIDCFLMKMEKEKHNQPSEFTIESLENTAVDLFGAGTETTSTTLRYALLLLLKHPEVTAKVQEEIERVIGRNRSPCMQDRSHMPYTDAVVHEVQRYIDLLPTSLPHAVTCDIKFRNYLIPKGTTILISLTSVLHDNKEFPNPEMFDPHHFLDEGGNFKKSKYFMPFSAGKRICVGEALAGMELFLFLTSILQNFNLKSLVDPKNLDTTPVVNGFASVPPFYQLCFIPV
Chain of CYP2C19 (P33261 whole entry): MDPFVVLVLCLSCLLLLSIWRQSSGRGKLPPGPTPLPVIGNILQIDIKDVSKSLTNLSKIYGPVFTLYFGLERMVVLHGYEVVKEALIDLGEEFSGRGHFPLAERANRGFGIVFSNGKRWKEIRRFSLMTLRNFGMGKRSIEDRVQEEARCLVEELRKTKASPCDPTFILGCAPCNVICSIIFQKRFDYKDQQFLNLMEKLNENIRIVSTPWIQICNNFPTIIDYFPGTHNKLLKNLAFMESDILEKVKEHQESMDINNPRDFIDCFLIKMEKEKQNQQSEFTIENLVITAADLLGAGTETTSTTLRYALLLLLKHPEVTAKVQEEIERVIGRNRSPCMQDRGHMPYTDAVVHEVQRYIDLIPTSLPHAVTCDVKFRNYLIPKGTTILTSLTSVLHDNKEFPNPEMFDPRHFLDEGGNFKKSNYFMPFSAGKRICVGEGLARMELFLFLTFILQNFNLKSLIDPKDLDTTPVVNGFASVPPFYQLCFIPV
Chain of CYP2D6 (P10635 whole entry): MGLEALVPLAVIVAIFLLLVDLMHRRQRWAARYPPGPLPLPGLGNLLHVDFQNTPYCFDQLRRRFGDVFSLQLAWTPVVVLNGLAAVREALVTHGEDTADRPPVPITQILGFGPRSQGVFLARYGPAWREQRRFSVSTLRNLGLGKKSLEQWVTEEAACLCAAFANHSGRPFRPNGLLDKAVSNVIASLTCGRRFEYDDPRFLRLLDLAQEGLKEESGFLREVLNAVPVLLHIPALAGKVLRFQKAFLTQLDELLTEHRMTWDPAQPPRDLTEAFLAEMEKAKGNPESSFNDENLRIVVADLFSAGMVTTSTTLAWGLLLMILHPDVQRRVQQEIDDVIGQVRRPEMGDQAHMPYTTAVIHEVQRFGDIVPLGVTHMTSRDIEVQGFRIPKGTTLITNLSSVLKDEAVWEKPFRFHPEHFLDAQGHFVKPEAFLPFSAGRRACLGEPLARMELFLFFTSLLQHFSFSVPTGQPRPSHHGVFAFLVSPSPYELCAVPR
T1 sequence (P50406 whole entry): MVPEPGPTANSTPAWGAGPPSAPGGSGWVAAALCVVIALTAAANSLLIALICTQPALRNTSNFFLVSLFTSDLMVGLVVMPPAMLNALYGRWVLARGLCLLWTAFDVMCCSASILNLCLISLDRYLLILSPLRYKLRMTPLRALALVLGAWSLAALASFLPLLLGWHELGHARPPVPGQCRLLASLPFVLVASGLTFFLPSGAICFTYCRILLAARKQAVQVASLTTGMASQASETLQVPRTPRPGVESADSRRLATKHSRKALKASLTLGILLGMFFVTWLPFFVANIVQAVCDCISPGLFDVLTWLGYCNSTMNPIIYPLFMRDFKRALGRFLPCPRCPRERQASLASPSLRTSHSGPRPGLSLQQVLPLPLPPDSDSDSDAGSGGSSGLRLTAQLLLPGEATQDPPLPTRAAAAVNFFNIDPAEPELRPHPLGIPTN

With `Cc1ccc(N2CCc3c(NS(=O)(=O)c4ccc(F)cc4)n[nH]c3C2=O)cc1`, the IC50 in data set [1] stood at 5220 nM. Further, in [2], the inhibition was found to be 67.9%.

For the compound `Cc1ccc(N2CCc3c(NS(=O)(=O)c4ccccc4)n[nH]c3C2=O)cc1`, the inhibition in data set [2] was determined as 23.5%.

For `O=C1c2[nH]nc(NS(=O)(=O)c3ccc4ccccc4c3)c2CCN1CC1CCNCC1`, the inhibition in [2] came out at 40.9%.

As for `Cc1ccc(N2CCc3c(NS(=O)(=O)c4cc(C)ccc4F)n[nH]c3C2=O)cc1`, the inhibition in data set [2] worked out at 25.9%.

As for `COc1ccc(N2CCc3c(NS(=O)(=O)c4cccc(OC)c4)n[nH]c3C2=O)cc1`, the IC50 in data set [1] stood at 7080 nM. Also, in data set [2], the inhibition was 63.3%.

As to `CC(C)(C)c1ccc(S(=O)(=O)Nc2n[nH]c3c2CCN(CC2CCNCC2)C3=O)cc1`, in [2], the inhibition was 11.5%.

Turning to `COc1ccc(S(=O)(=O)Nc2n[nH]c3c2CCN(C2CCNCC2)C3=O)cc1`, the inhibition in [2] turned out to be 26.1%.

As to `COc1ccc(S(=O)(=O)Nc2n[nH]c3c2CCN(CC2CCNCC2)C3=O)cc1`, the inhibition in data set [2] worked out at 15.1%.

With `COc1ccc(OC)c(S(=O)(=O)Nc2n[nH]c3c2CCN(c2ccc(C)cc2)C3=O)c1`, the inhibition in data set [2] stood at 3.8%.

Turning to `Cc1ccc(N2CCc3c(NS(=O)(=O)c4cccc(Cl)c4)n[nH]c3C2=O)cc1`, the inhibition in data set [2] came to 5.4%.

Take `Cc1ccc(F)c(S(=O)(=O)Nc2n[nH]c3c2CCN(CC2CCNCC2)C3=O)c1`: the inhibition in [2] came to 30.6%.

`O=C1c2[nH]nc(NS(=O)(=O)c3cccc4ccccc34)c2CCN1C1CCNCC1`: the activity at 10 µM at CYP2C19 worked out at 99.8%; at CYP3A4, 16.7%; at CYP2C9, 94.5%; at CYP2D6 it was 95.1%; at CYP1A2 it was 67.7%. In addition, the remaining at 0.5 h in [3] stood at 101%. Besides, in [1], the IC50 was 770 nM. Also, in [2], the inhibition is 89.5%.

On to `COc1cccc(S(=O)(=O)Nc2n[nH]c3c2CCN(c2ccc(C)cc2)C3=O)c1`, for which the IC50 in data set [1] was determined as 6770 nM. Also, in [2], the inhibition is 63.2%.

Take `COc1ccc(NS(=O)(=O)c2ccc(I)cc2)cc1N1CCN(C)CC1`: the inhibition in [2] came out at 97.7%.

For the compound `COc1ccc(N2CCc3c(NS(=O)(=O)c4cccc(F)c4)n[nH]c3C2=O)cc1`, the activity at 10 µM on CYP2C19 worked out at 81.8%; at CYP3A4 it was 19.5%; at CYP2C9 it was 78.6%; on CYP2D6, 87.8%; at CYP1A2, 63.5%. The remaining at 0.5 h in data set [3] was determined as 96.3%. The IC50 in data set [1] was determined as 580 nM. The inhibition in data set [2] was 95.2%.

With `Cc1ccc(N2CCc3c(NS(=O)(=O)c4ccccc4F)n[nH]c3C2=O)cc1`, the inhibition in data set [2] was determined as 29.6%.

As to `COc1ccc(N2CCc3c(NS(=O)(=O)c4ccccc4)n[nH]c3C2=O)cc1`, the inhibition in data set [2] is 30.6%.

Regarding `COc1ccc(N2CCc3c(NS(=O)(=O)c4ccc(F)cc4)n[nH]c3C2=O)cc1`, in data set [2], the inhibition turned out to be 30.6%.

Consider `O=C1c2[nH]nc(NS(=O)(=O)c3cccc4ccccc34)c2CCN1CC1CCNCC1`, for which, in the data set on Rattus norvegicus [4], the Activity entry was “inactive”. Moreover, the Activity entry in the data set with Rattus norvegicus [5] and with Rattus norvegicus [7] was “Active” each time. For the same compound, the Ratio in the data set listed under Rattus norvegicus [6] is on record as 5. Besides, the activity at 10 µM on CYP2C19 amounted to 104%; at CYP3A4, 17.8%; on CYP2C9 it was 98.4%; at CYP2D6, 97.2%; at CYP1A2, 79.1%. In addition, the remaining at 0.5 h in data set [3] was 90.8%. Besides, in [1], the 50% inhibitory concentration (IC50) is 310 nM. Also, the inhibition in data set [2] was determined as 94.1%.

For `Cc1c(Cl)cccc1S(=O)(=O)Nc1n[nH]c2c1CCN(CC1CCNCC1)C2=O`, the inhibition in data set [2] worked out at 51.7%.

On to `O=C1c2[nH]nc(NS(=O)(=O)c3cccc(Cl)c3)c2CCN1CC1CCNCC1`, for which the inhibition in data set [2] came out at 31%.

Consider `Cc1ccc(N2CCc3c(NS(=O)(=O)c4cccc(C(F)(F)F)c4)n[nH]c3C2=O)cc1`, for which the IC50 in data set [1] came to 3280 nM. In addition, the inhibition in data set [2] came to 69%.

With `Cc1ccc(N2CCc3c(NS(=O)(=O)c4cccc(Cl)c4C)n[nH]c3C2=O)cc1`, the IC50 in data set [1] came to 1660 nM. Moreover, the inhibition in data set [2] came to 92.2%.

`Cc1ccc(N2CCc3c(NS(=O)(=O)c4cccc(F)c4)n[nH]c3C2=O)cc1`: in [2], the inhibition worked out at 18.1%.

(Values after ChEMBL document CHEMBL2406983, “Synthesis and the 5-HT6 receptor antagonistic effect of 3-arylsulfonylamino-5,6-dihydro-6-substituted pyrazolo[3,4]pyridinones for neuropathic pain treatment” (Bioorg Med Chem Lett, 2013).)
